System: Ach15909
Test: HPLC of salidroside formed
Assay type: biochemical, Astilbe chinensis
Conditions: 2 mM UDP-glucose, 0.05-2.0 mM tyrosol, 50 mM PB pH 8.0, 37 °C, 30 min
Procedure, shortened: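 Recombinant A. chinensis UGT was expressed in E. coli Rosetta 2 (DE3), Ni-NTA purified with an imidazole gradient, exchanged into PBS pH 7.4, and quantified by BCA. Reactions were started by adding protein and quenched for C18 HPLC (0.1% formic acid water/acetonitrile gradient, 275 nm). Salidroside was quantified against an external standard curve, in triplicate, with kinetic parameters from non-linear fitting.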

OCCc1ccc(O)cc1 [compound 1, tyrosol]
Km: 740 ± 200 µM
